Results reported in ChEMBL document CHEMBL2010640, “Perturbing pro-survival proteins using quinoxaline derivatives: a structure-activity relationship study” (Bioorg Med Chem, 2012).
Active and inactive are the calls of the source. The calls are words filed in the database; no cut-off is given here.

How the values were obtained:
[1] = tested on: HeLa; experiment: Induction of apoptosis in human HeLa cells assessed as caspase activation at 1 uM by Hoechst staining; assay type: functional, cell-based
Method in brief: (§1)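 HeLa cells, 2000 cells/well, treated 6 h (ABT-737 1 μM; other compounds 10 μM, alone or combined); Caspase-Glo 3/7 reagent added, luminescence read after 1 h, RLU normalized to alamarBlue fluorescence. Separately, cell death across doses of the combination scored by Hoechst staining.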

[2] = tested on: HeLa; experiment: Induction of apoptosis in human HeLa cells overexpressing Bad3SA at 10 uM after 12 hrs by Hoechst staining; assay type: functional, cell-based
Method in brief: (§2)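 Doxycycline-inducible HeLa lines (Dox-GFP, Dox-Noxa, Dox-Bad3SA) induced with doxycycline (1 μg/mL) for 3 h, then treated for a further 12 h; ABT-737 tested at 1 μM, other compound at 10 μM, DMSO vehicle. Cells fixed and Hoechst-stained; condensed nuclei counted to give percent cell death.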

[3] = biological target: Induced myeloid leukemia cell differentiation protein Mcl-1 (Homo sapiens) (UniProt Q07820); experiment: Inhibition of Mcl-1 in doxycyclin-stimulated human HeLa cells overexpressing Bad3SA assessed as increase in caspase3/7 activity at 50 uM after 6 hrs by luminescence analysis; assay type: cell-based
Method in brief: (§3)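 Dox-Bad3SA HeLa cells (Bad3SA expressed under doxycycline control) exposed to compound for 6 h, with doxycycline or without it. Caspase 3/7 activity read as Caspase-Glo luminescence 1 h after adding reagent. Raw luminescence was normalized to alamarBlue fluorescence to correct for cell number.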

[4] = biological target: Induced myeloid leukemia cell differentiation protein Mcl-1 (Homo sapiens) (UniProt Q07820); experiment: Inhibition of Mcl-1 in human HeLa cells overexpressing Bad3SA assessed as increase in caspase3/7 activity at 50 uM after 6 hrs by luminescence analysis; assay type: cell-based; method in brief: as §3
[5] = tested on: HeLa; experiment: Induction of apoptosis in human HeLa cells assessed as caspase activation at 1 to 10 uM by Hoechst staining; assay type: functional, cell-based; method in brief: as §1
[6] = tested on: HeLa; experiment: Induction of apoptosis in human HeLa cells assessed as decrease in XIAP expression at 10 uM by Western blot analysis; assay type: functional, cell-based
Method in brief: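 HeLa cells treated 24 h, media and trypsinized cells pooled, lysed in RIPA buffer (pH 8.0); SDS-PAGE and Western blot for XIAP, α-tubulin as loading control.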

[7] = biological target: Induced myeloid leukemia cell differentiation protein Mcl-1 (Homo sapiens) (UniProt Q07820); experiment: Induction of Mcl-1-mediated apoptosis in doxycyclin-stimulated human HeLa cells expressing GFP at 10 uM after 12 hrs by Hoechst staining; assay type: cell-based; method in brief: as §2
[8] = biological target: Bcl-2-like protein 1 (Homo sapiens) (UniProt Q07817); experiment: Induction of Bcl-xL-mediated apoptosis in doxycyclin-stimulated human HeLa cells overexpressing Noxa at 10 uM after 12 hrs by Hoechst staining; assay type: cell-based; method in brief: as §2
[9] = biological target: Induced myeloid leukemia cell differentiation protein Mcl-1 (Homo sapiens) (UniProt Q07820); experiment: Induction of Mcl-1-mediated apoptosis in doxycyclin-stimulated human HeLa cells overexpressing Bad3SA at 10 uM after 12 hrs by Hoechst staining; assay type: cell-based; method in brief: as §2
[10] = tested on: HeLa; experiment: Induction of apoptosis in human HeLa cells expressing Bcl-xL assessed as decrease in Mcl-1 level at 1 to 10 uM by Western blot analysis; assay type: functional, cell-based; details: TDE = time-dependent effect
Method in brief: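 HeLa cells exposed to 1, 5 or 10 μM for 12 h (dose response), and Bcl-xL-overexpressing HeLa cells exposed to 10 μM for 3, 6 or 12 h (time course); lysates resolved by SDS-PAGE and blotted for Mcl-1, Bcl-xL and Bcl-2, actin as loading control, DMSO vehicle.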

[11] = tested on: HeLa; experiment: Induction of apoptosis in human HeLa cells assessed as decrease in Mcl-1 level after 12 hrs by Western blot analysis

Sequence of Induced myeloid leukemia cell differentiation protein Mcl-1 (Homo sapiens) (Q07820 whole entry): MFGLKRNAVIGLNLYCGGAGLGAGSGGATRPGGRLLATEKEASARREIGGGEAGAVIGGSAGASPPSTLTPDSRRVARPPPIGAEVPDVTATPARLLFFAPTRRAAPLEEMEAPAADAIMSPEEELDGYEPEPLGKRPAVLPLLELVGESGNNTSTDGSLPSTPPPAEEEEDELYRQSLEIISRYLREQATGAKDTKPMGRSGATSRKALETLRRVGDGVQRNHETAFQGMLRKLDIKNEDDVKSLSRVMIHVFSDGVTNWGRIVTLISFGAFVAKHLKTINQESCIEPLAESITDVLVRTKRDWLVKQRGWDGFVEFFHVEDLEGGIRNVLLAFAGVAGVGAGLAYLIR
Sequence of Bcl-2-like protein 1 (Homo sapiens) (Q07817 whole entry): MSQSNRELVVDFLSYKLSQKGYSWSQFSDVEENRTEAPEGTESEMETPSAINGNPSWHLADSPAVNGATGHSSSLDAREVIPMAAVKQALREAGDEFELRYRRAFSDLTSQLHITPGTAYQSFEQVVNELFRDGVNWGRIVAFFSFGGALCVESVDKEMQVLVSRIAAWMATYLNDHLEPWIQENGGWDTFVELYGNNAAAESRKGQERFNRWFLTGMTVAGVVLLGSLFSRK

**Q.** For `CN(C)CC[C@H](CSc1ccccc1)Nc1ccc(S(=O)(=O)NC(=O)c2ccc(N3CCN(Cc4ccccc4-c4ccc(Cl)cc4)CC3)cc2)cc1[N+](=O)[O-]`, which Activity [1] is on record?
**A.** inactive

**Q.** Which Activity [2] does the source give for `O=C(Nc1ccc2nc(-c3ccco3)c(-c3ccco3)nc2c1)Nc1ccccc1Br` here?
**A.** inactive

**Q.** With `O=C(Nc1ccc(Br)cc1)Nc1ccc2nc(-c3ccccn3)c(-c3ccccn3)nc2c1` as the compound, how does the Activity [2] read?
**A.** inactive

**Q.** Which results are given for `CC[C@@]1(O)C(=O)OCc2c1cc1n(c2=O)Cc2cc3ccccc3nc2-1`?
**A.** inhibition [3]: Active; inhibition [4]: inactive

**Q.** Which Activity [5] does the source give for `Cc1nc2ccc(NC(=O)Nc3ccc(Br)cc3)cc2nc1C` here?
**A.** inactive

**Q.** What about the Activity [2] of the same compound?
**A.** inactive

**Q.** Which Activity [2] does the source give for `O=C(Nc1ccc(Br)cc1)Nc1ccc2nc(-c3ccccc3)c(-c3ccccc3)nc2c1` here?
**A.** Active

**Q.** Which results are given for `O=C(Nc1ccc(Br)cc1)Nc1ccc2nc(-c3ccco3)c(-c3ccco3)nc2c1`?
**A.** Activity [6]: Active; Activity [5]: inactive; Activity [2]: Active; Activity [7]: inactive; Activity [8]: inactive; Activity [9]: Active; Activity [10]: tde; Activity [11]: Dose-dependent effect

**Q.** For `O=C(Nc1ccccc1)Nc1ccc2nccnc2c1`, which Activity [2] is on record?
**A.** inactive

**Q.** How did the Activity [2] turn out when `O=C(Nc1ccc(Br)cc1)Nc1ccc2nc(-c3cccs3)c(-c3cccs3)nc2c1` was run?
**A.** inactive

**Q.** With `O=C(Nc1cccc(Br)c1)Nc1ccc2nc(-c3ccco3)c(-c3ccco3)nc2c1` as the compound, how does the Activity [2] read?
**A.** Active
